First the molecules themselves.
B1: tRNA (parent)
chain: GUUCCGUUGGCGUAAUGGUAACGCGUCUCCCUCCUAAGGAGAAGACUGCGGGUUCGAGUCCCGUACGGAACG

Variants at the floor of the assay were thinned out.

In this data set the parent is B1. Briefly: yeast fitness relative to wild type (ratio to wild type); higher = fitter; tRNA-Arg(CCU), competitive growth, 37 C, YPD. In short, it runs like this: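 The tRNA-Arg(CCU) gene variants were made by chemical synthesis with a 3% per-site mutation rate at 69 sites and inserted at the native genomic locus of Saccharomyces cerevisiae. After pooling, the strains were competed in YPD at 37°C for 24 hours in six parallel replicates. Gene amplicons from the start population and each end population were read by 100-nucleotide paired-end sequencing, and Darwinian fitness relative to wild type was taken from genotype frequency changes. Genotypes needed ≥ 100 starting reads, and estimates < 0.5 were set to 0.5.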
For the variant U2C A21C C30A C62U A70U, the yeast fitness is not above 0.5.
On to G6A C29U A43C C46U C49U G56C, for which the yeast fitness is not above 0.5.
Then G17A A20G, with 0.793; and C22U G23C C24A C49U C62U A69C, with 0.683; and U8A C11U C46U G68A, with not above 0.5.
As for A21C C22U A43U, the yeast fitness was determined as 0.538.
In the case of G25A C34A U47C, the yeast fitness was not above 0.5.
As for U16G C22U A37U G50C, the yeast fitness was not above 0.5.
As for U2C A43U G50A U54G C62U, the yeast fitness was not above 0.5.
The result for U2G A21G reads 0.917; that for C5G C11U A37C A43G G50A, not above 0.5.
Regarding G25A C29U A45U G58C, the yeast fitness was 0.772.
With A15G G18A G38C, the yeast fitness was not above 0.5.
Turning to A20U C24G, the yeast fitness worked out at 0.601.
Then A20C A36U A45U U53A, with not above 0.5; and C24G A43G G63U U64A, with 0.577; and C4U A14C C49G C55G, with not above 0.5.
The result for A20C U28G U47C G68C reads not above 0.5; that for A20C A65G, 0.936; that for C30U C31U C60G, not above 0.5.
For the variant U8A G10C C34U C61U U64G, the yeast fitness is not above 0.5.
Then G68C A70C, with 0.837.
Then G9A C29G, with 0.555; and G12C U28A A37G G38A A45U A70G, with not above 0.5; and C30A C55U A70C, with 0.545.
For the variant G6A A20G C46U, the yeast fitness is 0.723.
The result for A36G A37U A42U A70G reads not above 0.5; that for A15G U54A, 0.648.
On to C11A U32A C33U G68C, for which the yeast fitness is not above 0.5.
As for U19C A45U C46U A57U, the yeast fitness is not above 0.5.
Then U2G C27U C46G, with 0.564; and U2A C5U C29G A37U, with 0.512; and U3C C31U U59G, with 0.579.
The result for C5G C33A A57G reads 0.59; that for C4G A70G, 0.909; that for G6A A15U G23A C33A U54A, not above 0.5.
With A43G C49A, the yeast fitness stood at 0.574.
The result for C4U A57U U59C reads 0.54; that for A14C A36G, 0.644.
With U32C C33G A37G G52A C55U A65U, the yeast fitness came out at 0.555.
On to C31U A45C U47C A70U, for which the yeast fitness was not above 0.5.
With U3G C5A A20G A70U, the yeast fitness was not above 0.5.
The result for U7A A15G G23A C27A U28C C29G C61A reads not above 0.5.
With U2G U7G C60U C61A G67C, the yeast fitness is not above 0.5.
In the case of A20G A40U G51C, the yeast fitness was not above 0.5.
Then A21U C34G C60G, with not above 0.5.
The result for A21G C27G C31G reads 0.523.
With A43G C61A, the yeast fitness stood at 0.616.
In the case of G25A G52A C66U, the yeast fitness was 0.637.
Then C5U U47G, with 0.615.
The result for A20C C27G C49A reads not above 0.5; that for C49G G50A A57C, not above 0.5; that for C31A C46U A70C, 0.62.
A14G G17A A37U C62G: the yeast fitness was not above 0.5.
Take G10A G44A U54C C61U A69C: the yeast fitness is 0.638.
Then C4G U19A C27A G58C C61A A69U, with not above 0.5.
C61U C62U: the yeast fitness is 0.748.
On to C5A A37G A65U, for which the yeast fitness turned out to be 0.532.
Then G25A C27U A36U, with 0.53; and C4U C27G A45C C55U G67C, with not above 0.5; and U19G A43U A70C, with 0.716.
Then G12U, with 1.04; and C11A C22G C33U C34A G41A A65G, with 0.527.
Then U3A G12A C46G, with 0.657.
For G9A A21C C34A A43G, the yeast fitness is not above 0.5.
Then C27G G41C G68C, with 0.626.
Then C4G C22U, with 0.976; and G9U C22G A70U, with 0.623.
C22U A40C: the yeast fitness was 0.7.
The result for C5A G12A U47A reads not above 0.5; that for G10A C29A U35A G56A G67C, not above 0.5; that for G9A G12C G17A C22G C30U C34G U59G A70U, not above 0.5.
A15C C24U A42C: the yeast fitness stood at 0.62.
As for G6A C11U U26A C33A A43G, the yeast fitness is not above 0.5.
Then U8C A40U A45G, with 0.527.
Consider C22U G23C U26C C30A, for which the yeast fitness is 0.507.
Then U8C A20C A21C A36U A45C, with not above 0.5; and U2G C34U A36C C61A, with not above 0.5; and A14G C61A A69C, with not above 0.5.
For the variant C5G A21U C29U A37U A43G C66G, the yeast fitness was not above 0.5.
Regarding G18A C33A A36C A43G C55G, the yeast fitness is not above 0.5.
Then U54A C61U, with 0.715; and C27G A45U G67A, with not above 0.5.
Then C27G C46U G50A, with 0.599; and C5A G48A C60A, with not above 0.5; and G17C C27U U64C, with not above 0.5.
On to C27A C31A C46G, for which the yeast fitness came out at 0.688.
Take U28C A42G A65G: the yeast fitness is 0.598.
For U13A A45C, the yeast fitness amounted to 0.902.
C24U U26A U28G U54G C61U: the yeast fitness was not above 0.5.
The result for C22G C30A A42C G58A reads not above 0.5.
Then U7A C31G G51A U64A C66U G68C, with not above 0.5; and C55U C60A A65U, with not above 0.5.
On to C4A U8G A14U A70U, for which the yeast fitness was not above 0.5.
In the case of A21G C29U G41C C55U G68C, the yeast fitness is not above 0.5.
The result for U16A C61G A65G reads not above 0.5; that for C4A A15C C55U G63C, not above 0.5.
For the variant C22U U26C G63U, the yeast fitness is not above 0.5.
The result for C24U G25A C30U G50A G56A reads not above 0.5.
Then C24G A40G A57U G68A, with not above 0.5; and U16A A20U G50A, with 0.513; and A14U G18A U35A C46G A69U, with 0.591.
The result for A14C C66U reads 0.657.
G23A C30U C55A G68C: the yeast fitness was not above 0.5.
On to C5G U8C C60A G63A, for which the yeast fitness is not above 0.5.
C5G C27U G41C U53C: the yeast fitness was not above 0.5.
For A15U G44C G68C, the yeast fitness is not above 0.5.
In the case of C55U G56A, the yeast fitness stood at 0.735.
In the case of A20C C61A, the yeast fitness was 0.779.
The result for A15U U26A reads 0.666; that for G6C G10A G17A A36U G51C A69C, not above 0.5; that for C5G U13C C24U C49U A70G, not above 0.5.
Turning to C5U G10C A15G C29G A40C A43U U47A C60A, the yeast fitness is not above 0.5.
The result for G10C C33G U64C reads not above 0.5; that for C4U G48A, 0.857.
Then U8A A14G C24G A45C C62U, with not above 0.5; and U8A A42U U59A, with not above 0.5; and G9A C55U, with 0.65.
Then U8C C11U A36U, with not above 0.5; and U3G U8C C62A, with not above 0.5.
As to C24G C33U A37U G38A, the yeast fitness is not above 0.5.
A21C C30U: the yeast fitness came out at 0.734.
As to U7C A15C G25A G38A A45G G52A C61G, the yeast fitness is not above 0.5.
The result for G9A A70C reads 1.06; that for A21C U28A C31G, not above 0.5.
Then G23C C29A, with 0.548; and C11U C29U G38A G48C C62G, with not above 0.5.
The result for C5G A36C reads 0.772; that for A14G G18C C29G G56C, not above 0.5; that for U8A G17A U26C C29G U35A A42G A69U, not above 0.5.
For G44A G68C, the yeast fitness was determined as 0.764.
On to G12A C46U G51C A70U, for which the yeast fitness is 0.534.
Then U8A G39C, with 0.555.
Then C55G C60A C66A, with not above 0.5.
Then U2A C5A G50A, with not above 0.5; and G39A C60G, with 0.666.
Turning to A20G A40C A42U A43C G48A C55G, the yeast fitness is not above 0.5.
Consider C24U A37C G58A, for which the yeast fitness turned out to be 0.513.
Then U2G A42G C55U, with not above 0.5.
Then C27G C30U A42U, with 0.651; and G10C G12C, with 0.645.
Turning to U2C A40G A43U A45C, the yeast fitness is not above 0.5.
The result for G17A A43U reads 0.81; that for U7A C22G A57U, not above 0.5; that for G23A G56C, 0.65.
Then C4G C30G A42C C55G, with not above 0.5; and C5G G9C A42G U54C U59C, with not above 0.5.
For the variant G6A A65G, the yeast fitness is 0.88.
The result for G12A C33G G39C A69C reads not above 0.5; that for C27U C46G C66G A69G, not above 0.5.
Then A36G G68A, with 0.905.
Consider A20U A36G U54C C55G, for which the yeast fitness was not above 0.5.
Then C27G G39A C61G C62G, with not above 0.5; and U54A G56C, with 0.691; and G25C A40U G48C, with not above 0.5.
The result for C31G G48A reads 0.925; that for A45C C49U C55U, 0.596; that for U19C U47A, 0.896.
With G25A U26A C31U G38A A42G A43U, the yeast fitness turned out to be 0.52.
Then G52A, with 0.696; and G18C A36G A37C, with not above 0.5.
Then C22U C34G A40C C46G, with not above 0.5; and U3A U13A G23C A36C, with 0.529; and C5U C29A A65C, with not above 0.5.
The result for C4G U7C C11U C22U U35G C61A reads not above 0.5; that for C33G A43G G58A G67A A69U, 0.573.
Take C29G U35C A57G: the yeast fitness is not above 0.5.

The record behind these values is the RNAGym collection of RNA variant scans (doi:10.1126/science.aae0568).
